Activity calls are given as the source filed them.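 The calls were made as follows, unless noted: active = mean duplicate activation above the buffer control mean plus 5 SD of those controls; inactive = the rest.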
Key:
[1] = nonspecific flux increase, KCNQ1-free cells – parental CHO cells, counter-screen for KCNQ1 potentiator project (AID 493006;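 active = duplicate-averaged activation above buffer control mean plus 5 SD of those controls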); details: parental CHO-K1 cells, FluxOR thallium flux, at 10 µM; stronger effect = higher value
Method in brief: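 Assay system: parental CHO-K1 cells lacking KCNQ1, loaded with FluxOR thallium dye; timing: dye 90 min RT, compound 20 min RT; signal: kinetic thallium-flux fluorescence; repeats: duplicate wells per compound, percent values averaged; benchmarks: buffer and R-L3 controls; reagent: Potassium/thallium depolarization pulse; read-out: fluorescence change ratio scaled 0% buffer, 100% R-L3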

[2] = molecular target: Potassium voltage-gated channel subfamily KQT member 1 (Homo sapiens) (UniProt P51787); assay: enhancement of KCNQ1 channel thallium flux – FluxOR thallium flux, CHO cells, duplicates, confirmation (AID 493007;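 active = potentiation averaged over duplicate wells exceeding buffer-only control mean by more than 3 SD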;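 as to outcome: cells depolarized by a potassium plus thallium sulfate stimulus after compound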); details: KCNQ1 cell line, FluxOR thallium flux fluorescence, at 10 µM; stronger effect = higher value, % of reference activator effect, buffer zero
Method in brief: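 material = CHO cells stably expressing the KCNQ1 potassium channel | repeats = duplicate wells per compound | measure = percent activation between buffer and R-L3 responses | signal = FluxOR thallium-flux fluorescence, kinetic read | schedule = FluxOR dye loading 90 min, compound exposure 20 min, room temperature | control set = buffer and R-L3 controls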

[3] = molecular target: Potassium voltage-gated channel subfamily KQT member 2 (Rattus norvegicus) (UniProt O88943); assay: KCNQ2 thallium flux enhancement – KCNQ2-CHO-K1 cells, selectivity assay for KCNQ1 potentiator project (AID 493009;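 active = mean duplicate potentiation above the buffer control mean plus 5 SD of buffer wells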;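 also: assay conditions were tuned for KCNQ1 rather than KCNQ2 modulators; signal is max minus min fluorescence divided by baseline after thallium stimulus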); details: FluxOR thallium flux fluorescence, at 10 µM; stronger effect = higher value, scaled: buffer 0, activator control 100
[4] = molecular target: Potassium voltage-gated channel subfamily KQT member 1 (Homo sapiens) (UniProt P51787); assay: KCNQ1 activators by electrophysiology – IonWorks patch clamp, KCNQ1-CHO cells, orthogonal assay for KCNQ1 potentiator project, confirmation (AID 493184;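 active = current rise at least 3 SD above the untreated control mean in each of two repeat wells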;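 as to current potentiation: percent change of the same well's current before compound addition so 0% = no change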); details: automated patch clamp current, at 10 µM; stronger effect = higher value
Method in brief: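 Assay system – CHO cells carrying KCNQ1 · Medium – pH 7.4 external bath · Probe or stimulus – depolarizing pulse to +40 mV from -90 mV · Compound dosing – one dose, 10 µM final · Measured by – automated perforated-patch electrophysiology · Measure – % potentiation of steady-state current relative to pre-compound · Repeats – two replicates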

[5] = molecular target: Potassium voltage-gated channel subfamily E member 1 (Homo sapiens) + Potassium voltage-gated channel subfamily KQT member 1 (Homo sapiens) (UniProt P15382+P51787); assay: KCNQ1-E1 channel activation – thallium flux, CHO-K1 KCNQ1/E1 cells, selectivity assay for KCNQ1 potentiator project, confirmation (AID 493186); details: FluxOR thallium flux, at 10 µM; stronger effect = higher value
Method in brief: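 Assay system: CHO-K1 cells with KCNQ1/E1 | Dosing: Single compound concentration per well | Incubation: Dye 90 min, compound 20 min, room temperature | Measured by: FluxOR Tl+ flux fluorescence, kinetic read | Controls: Buffer low control, R-L3 high control | Replicates: Duplicate wells per compound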

Chain of Potassium voltage-gated channel subfamily KQT member 2 (Rattus norvegicus) (O88943 whole entry, looked up): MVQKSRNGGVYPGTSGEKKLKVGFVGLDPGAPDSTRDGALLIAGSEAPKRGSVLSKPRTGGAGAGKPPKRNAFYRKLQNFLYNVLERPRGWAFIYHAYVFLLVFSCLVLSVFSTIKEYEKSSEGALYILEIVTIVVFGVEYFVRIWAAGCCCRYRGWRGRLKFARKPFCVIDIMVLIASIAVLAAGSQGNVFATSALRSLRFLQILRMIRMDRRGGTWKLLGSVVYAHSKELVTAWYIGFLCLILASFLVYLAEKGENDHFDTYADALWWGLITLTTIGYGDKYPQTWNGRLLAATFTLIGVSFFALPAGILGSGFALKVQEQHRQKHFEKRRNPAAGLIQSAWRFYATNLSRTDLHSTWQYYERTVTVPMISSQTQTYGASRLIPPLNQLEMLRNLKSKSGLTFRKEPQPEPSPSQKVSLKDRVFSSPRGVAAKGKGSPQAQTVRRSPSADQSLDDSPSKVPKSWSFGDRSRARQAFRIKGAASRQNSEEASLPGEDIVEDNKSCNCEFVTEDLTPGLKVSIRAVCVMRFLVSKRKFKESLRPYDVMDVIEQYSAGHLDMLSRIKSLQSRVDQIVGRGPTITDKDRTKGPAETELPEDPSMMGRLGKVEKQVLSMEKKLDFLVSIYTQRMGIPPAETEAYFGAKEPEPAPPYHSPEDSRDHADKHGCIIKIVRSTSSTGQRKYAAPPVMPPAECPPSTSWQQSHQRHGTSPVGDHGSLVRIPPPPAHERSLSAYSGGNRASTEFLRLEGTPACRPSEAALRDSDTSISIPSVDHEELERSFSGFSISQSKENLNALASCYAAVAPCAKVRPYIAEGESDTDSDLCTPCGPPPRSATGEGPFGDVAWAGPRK
Chain of Potassium voltage-gated channel subfamily E member 1 (Homo sapiens) + Potassium voltage-gated channel subfamily KQT member 1 (Homo sapiens) (P51787 whole entry, looked up): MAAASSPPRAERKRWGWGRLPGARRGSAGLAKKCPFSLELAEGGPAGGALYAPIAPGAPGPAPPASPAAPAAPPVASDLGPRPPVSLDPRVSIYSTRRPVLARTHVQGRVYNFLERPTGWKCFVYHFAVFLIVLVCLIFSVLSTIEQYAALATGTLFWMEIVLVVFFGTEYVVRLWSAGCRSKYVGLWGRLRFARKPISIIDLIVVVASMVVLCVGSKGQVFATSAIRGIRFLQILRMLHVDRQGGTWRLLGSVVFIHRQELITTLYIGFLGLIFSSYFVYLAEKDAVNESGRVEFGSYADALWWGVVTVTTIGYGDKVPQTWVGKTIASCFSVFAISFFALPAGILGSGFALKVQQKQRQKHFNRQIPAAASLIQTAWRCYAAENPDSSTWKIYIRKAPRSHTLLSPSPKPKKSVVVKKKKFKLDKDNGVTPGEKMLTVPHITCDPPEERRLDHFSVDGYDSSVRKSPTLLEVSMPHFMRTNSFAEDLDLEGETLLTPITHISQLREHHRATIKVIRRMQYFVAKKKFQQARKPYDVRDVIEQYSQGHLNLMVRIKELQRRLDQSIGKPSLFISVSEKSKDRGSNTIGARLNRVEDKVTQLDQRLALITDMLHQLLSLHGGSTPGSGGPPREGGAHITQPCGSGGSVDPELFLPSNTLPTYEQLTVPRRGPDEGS
Chain of Potassium voltage-gated channel subfamily KQT member 1 (Homo sapiens) (P51787 whole entry, looked up): as above

Structure (SMILES)	outcome [1]	outcome [2]	outcome [3]	outcome [4]	outcome [5]	potentiation [2]	potentiation [3]	current potentiation [4]	activation [5]
Cc1cc(C(=O)NCc2ccc(S(N)(=O)=O)cc2)ccc1[N+](=O)[O-]	inactive	inactive	inactive	inactive	inactive	–	–	–	–
Cc1nc(=S)c2c([nH]1)-c1ccccc1CC21CCCCC1	inactive	–	–	inactive	inactive	84.5% (active)	180% (active)	–	–
O=C(CNc1ccc(Br)cc1)NNC1=NCCC1	inactive	inactive	–	inactive	inactive	–	142% (active)	–	–
Cc1ccc(S(=O)(=O)/N=C(\N)Nc2nc(C)c3ccccc3n2)cc1	inactive	inactive	inactive	inactive	inactive	–	–	–	–
Fc1ccc(/C=N/n2c(-c3cccs3)n[nH]c2=S)cc1	inactive	inactive	inactive	inactive	inactive	–	–	–	–
C=CCNC(=S)Nc1sc2c(c1C(=O)OCC)CCN(C(=O)OCC)C2	inactive	inactive	inactive	inactive	inactive	–	–	–	–
COCCn1c(C)cc(C(=O)COC(=O)c2ccc([N+](=O)[O-])o2)c1C	inactive	–	inactive	inactive	inactive	22.5% (active)	–	–	–
Cc1ccc(/C=N/NC(=O)c2cc(C3CC3)nc3ccccc23)o1	inactive	–	inactive	inactive	inactive	29.5% (active)	–	–	–
CC(C)CC(=O)Nc1nnc(SCC(=O)NCc2ccco2)s1	inactive	inactive	inactive	inactive	inactive	–	–	–	–
Cc1ccc(S(=O)(=O)N2CCN(C(=O)c3ccc(Br)o3)CC2)c(C)c1	inactive	inactive	inactive	inactive	inactive	–	–	–	–
CC12CCC(C/C1=N\N=C1\NC(=O)/C(=C\c3cccc(Br)c3)S1)C2(C)C (stereo not given)	inactive	–	–	inactive	inactive	51% (active)	154% (active)	–	–
CC(=O)C[C@H]1c2cc(C(F)(F)F)ccc2S(=O)(=O)N1Cc1ccccc1	inactive	–	inactive	inactive	inactive	65.5% (active)	–	–	–
COC(=O)N1C(=O)[C@@](Cc2ccccc2)(c2ccccc2)N1C(=O)OC	inactive	–	inactive	inactive	inactive	24% (active)	–	–	–
Cc1cc(C)c2c(=O)n(CC(=O)Nc3ccc(Cl)cc3)sc2n1	inactive	–	inactive	inactive	inactive	25% (active)	–	–	–
Oc1c(Cl)cc(Cl)cc1/C=N/NC(=S)NC1CC2C=CC1C2 (stereo not given)	inactive	inactive	inactive	inactive	inactive	–	–	–	–
O=C(NC(=S)Nc1cccc(Cl)c1)c1cncc(Br)c1	inactive	inactive	inactive	inactive	inactive	–	–	–	–
CCN(CC)C(=S)SCC(=O)Nc1nc(=O)c2ccccc2s1	inactive	inactive	inactive	inactive	inactive	–	–	–	–
CCOC(=O)N1CCC(N2C(=O)c3ccc(C(=O)NCCC(C)C)cc3C2=O)CC1	inactive	–	–	inactive	inactive	69% (active)	150% (active)	–	–
CCOC(=O)c1oc2ccc(S(=O)(=O)n3nc(-c4ccc(OC)cc4)cc3N)cc2c1C	inactive	inactive	inactive	–	inactive	–	–	15.4% (active)	–
CCCC(=O)N(Cc1cccnc1)c1nc2c(OC)ccc(Cl)c2s1	inactive	–	inactive	inactive	inactive	51.5% (active)	–	–	–

Structure (SMILES)	outcome [1]	outcome [2]	outcome [3]	outcome [4]	outcome [5]	potentiation [2]	potentiation [3]	current potentiation [4]	activation [5]
O=C(COc1ccccc1)NC(=S)Nc1ccc(Br)cn1	inactive	–	–	inactive	–	41.5% (active)	206% (active)	–	20.3% (active)
CCCCS(=O)(=O)/C=C\C=C/S(=O)(=O)CCCC	inactive	inactive	inactive	inactive	inactive	–	–	–	–
Cn1c(=O)c2c(ncn2CC(=O)N/N=C/C(Cl)=C/c2ccccc2)n(C)c1=O	inactive	inactive	inactive	inactive	inactive	–	–	–	–
Cc1ccc(C)c(/C=N/n2cc(-c3ccccc3)[nH]c2=S)c1	inactive	–	inactive	inactive	inactive	24.5% (active)	–	–	–
O=C1c2ccccc2C(=O)C12OC2c1cccc2ccccc12 (stereo not given)	inactive	inactive	inactive	inactive	inactive	–	–	–	–
CC(Sc1cccc[n+]1[O-])c1ccccc1 (stereo not given)	inactive	inactive	inactive	inactive	inactive	–	–	–	–
CCn1c(CN2CCN(c3ccc(OC)cc3)CC2)nc2cc(S(=O)(=O)N(C)C)ccc21	inactive	inactive	inactive	inactive	inactive	–	–	–	–
CSCC(C)N1CCC(n2nccc2NC(=O)CCOc2ccccc2)CC1 (stereo not given)	inactive	inactive	inactive	inactive	inactive	–	–	–	–
O=C(CN1CCCCCC1)Nc1ccc(Oc2ccccc2)cc1	inactive	inactive	inactive	inactive	inactive	–	–	–	–
CCc1cc(=O)oc2cc(OC(C)C(=O)NCC(O)c3ccccc3)c(Cl)cc12 (stereo not given)	inactive	inactive	inactive	inactive	inactive	–	–	–	–
S=C1N(c2ccccc2)C(c2ccccc2)N2CCCN12 (stereo not given)	inactive	inactive	inactive	inactive	inactive	–	–	–	–
CC(C)CCn1c(SCC(=O)NC2CC2)nc2cc(Cl)ccc2c1=O	inactive	inactive	inactive	inactive	inactive	–	–	–	–
COc1ccc(-c2nn(-c3ccccc3)cc2C(=O)NC(=S)NNC(=O)c2ccncc2)cc1	inactive	–	inactive	inactive	inactive	17.5% (active)	–	–	–
COc1ccc(C2c3ccc4ccccc4c3Oc3ncn(CCN4CCOCC4)c(=N)c32)cc1OC (stereo not given)	inactive	inactive	inactive	inactive	inactive	–	–	–	–
CC1Oc2ccccc2N(CC(=O)N2CCCCCC2)C1=O (stereo not given)	inactive	–	inactive	inactive	inactive	27.5% (active)	–	–	–
CCCn1c(SCC(=O)Nc2ccccc2C(=O)OC)nc2c1c(=O)n(C)c(=O)n2C	inactive	–	inactive	inactive	inactive	120% (active)	–	–	–
CCc1ccc(NC(=O)/C(C#N)=C/c2ccncc2)cc1	inactive	inactive	inactive	inactive	inactive	–	–	–	–
CCOC(=O)CNC(=O)N1CCc2ccc(NC(=O)c3ccccc3Cl)cc2C1	inactive	inactive	inactive	inactive	inactive	–	–	–	–
Cc1ccsc1/C=N\NC(=O)c1n[nH]c2c1CCC2	inactive	inactive	inactive	inactive	inactive	–	–	–	–
O=C(NNc1ncc(C(F)(F)F)cc1Cl)c1ccc(Cl)c(Cl)c1	inactive	inactive	–	inactive	inactive	–	198% (active)	–	–

Structure (SMILES)	outcome [1]	outcome [2]	outcome [3]	outcome [4]	outcome [5]	potentiation [2]	potentiation [3]	current potentiation [4]	activation [5]
CSc1ncc(C(=O)Nc2ccccc2Cl)c(C)n1	inactive	inactive	inactive	inactive	inactive	–	–	–	–
CCCSc1ncnc2c1oc1ccccc12	inactive	inactive	inactive	inactive	inactive	–	–	–	–
O=[N+]([O-])c1cccc(/C=N/Nc2nc(NCc3ccccc3)nc(N3CCOCC3)n2)c1O	inactive	inactive	inactive	inactive	inactive	–	–	–	–
Cc1ccc(-c2noc(CNS(=O)(=O)c3ccccc3)n2)cc1	inactive	inactive	inactive	inactive	inactive	–	–	–	–
Cc1c(C(=O)Nc2ccc(F)cc2)oc2ccc(S(=O)(=O)N3CC(C)CC(C)C3)cc12 (stereo not given)	inactive	inactive	inactive	inactive	inactive	–	–	–	–
O=C1CCCCCN1Sc1ccccc1	inactive	–	inactive	inactive	inactive	18.5% (active)	–	–	–
CCCN(CCC)Cc1c(C(=O)N/N=C/C(C)=C\c2ccco2)nnn1-c1nonc1N	inactive	inactive	inactive	inactive	inactive	–	–	–	–
CC1(C)CC(N=c2cc(-c3ccccc3)oc3ccc(Cl)cc23)CC(C)(C)N1	inactive	inactive	inactive	inactive	inactive	–	–	–	–
Cc1ccc(C(=O)NC(=S)NNC(=O)COc2ccc([N+](=O)[O-])cc2)cc1	inactive	–	inactive	inactive	inactive	19.5% (active)	–	–	–
O=C(NC1CCCC1)C(c1cccnc1)N(C(=O)c1csnn1)c1ccccc1 (stereo not given)	inactive	–	inactive	inactive	inactive	27% (active)	–	–	–
Cc1ccc(CCNC(=O)C2CC(c3cccc(F)c3)=NO2)cc1 (stereo not given)	inactive	inactive	inactive	inactive	inactive	–	–	–	–
O=c1oc2ccccc2c(Cl)c1CN1CCCCC1	inactive	inactive	inactive	inactive	inactive	–	–	–	–
O=c1c2cc(Cl)ccc2[nH]c(=S)n1Cc1cccs1	inactive	inactive	–	inactive	inactive	–	142% (active)	–	–
CCOC(=O)c1cc2c(C)n(-c3ccc(C)cc3)c(C)c2ccc1=O	inactive	–	inactive	inactive	inactive	19.5% (active)	–	–	–
O=C(O)/C=C/C(=O)c1ccc2c(c1)CCc1ccccc1-2	inactive	inactive	inactive	inactive	inactive	–	–	–	–
Cc1cc(-c2cccnc2)c(C#N)c(SCC#N)n1	inactive	inactive	inactive	inactive	inactive	–	–	–	–
COC(=O)c1ccccc1NC(=S)NC(=O)c1ccc(C)cc1	inactive	inactive	inactive	inactive	inactive	–	–	–	–
Clc1ccc(Nc2ccc(Cl)nn2)cc1	inactive	inactive	–	inactive	inactive	–	147% (active)	–	–
CC1CN(c2nc3ccccc3nc2C(C#N)C(=O)NCc2ccc3c(c2)OCO3)CC(C)O1 (stereo not given)	inactive	–	inactive	inactive	inactive	26% (active)	–	–	–
O=C(O)c1ccc([N+](=O)[O-])c(CS(=O)(=O)c2ccccc2)c1	inactive	inactive	inactive	inactive	inactive	–	–	–	–

From PubChem BioAssay
